Results from ChEMBL document CHEMBL4017514, “Discovery of Novel Macrocyclic Hedgehog Pathway Inhibitors Acting by Suppressing the Gli-Mediated Transcription” (J Med Chem, 2017).
Calls of active or inactive are those of the source. The rule behind the calls is not given here.

Assays:
[1] = Inhibition of hedgehog signaling pathway in mouse Light2 cells in Shh conditioned medium by Gli-luciferase reporter gene assay; assay type: cell-based
Summary of the method: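 Light II cells (NIH-3T3 stably transfected with Gli-responsive firefly luciferase and Renilla expression vector) stimulated with ShhN conditioned medium. This medium was collected from ShhN-transfected HEK293 cells kept in 0.1% FBS. Firefly luciferase normalized to Renilla. IC50 given as mean ± SD (nM) from three separate experiments.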

Mus musculus [2] = organism: Mus musculus; assay: Inhibition of hedgehog signaling pathway in mouse Light2 cells in Shh conditioned medium at 1 uM by Gli-luciferase reporter gene assay relative to control; assay type: cell-based
Homo sapiens [3] = organism: Homo sapiens; assay: Inhibition of TNFalpha-induced NFkappaB activation in HEK293 cells at 20 uM after 24 hrs by dual luciferase reporter gene assay; assay type: cell-based; settings: 1 uM, in the assay text read “1 uM” for “20 uM”
Summary of the method: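 HEK293 cells carrying NF-κB firefly reporter plus Renilla, stimulated with TNF-α and treated for 24 h. Cells lysed for dual luciferase assay, firefly signal normalized to Renilla. Data given as mean ± SD.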

Mus musculus [4] = organism: Mus musculus; assay: Inhibition of hedgehog signaling pathway in mouse NIH/3T3 cells harboring sufu shRNA assessed as downregulation of Gli1 mRNA expression at 1 uM by RT-qPCR analysis; assay type: cell-based
Summary of the method: (§1)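 Sufu expression in NIH-3T3 cells was reduced by lentivirus carrying Sufu shRNA. Knockdown was checked by immunoblot of Sufu, with GAPDH as loading control, in lysates made in Tris pH 7.4/NaCl/NP-40 buffer with protease and phosphatase inhibitors. Gli1 and ptch1 mRNA were then measured in the knockdown cells by RT-qPCR.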

Mus musculus [5] = organism: Mus musculus; assay: Inhibition of hedgehog signaling pathway in mouse NIH/3T3 cells harboring sufu shRNA assessed as downregulation of ptch1 mRNA expression at 1 uM by RT-qPCR analysis; assay type: cell-based; summary of the method: as §1
Homo sapiens [6] = organism: Homo sapiens; assay: Inhibition of PGE2-stimulated TCF/LEF activity in human LS174T cells at 20 uM measured after 6 hrs by dual luciferase reporter gene assay; assay type: cell-based
Summary of the method: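 LS174T cells carrying TCF/LEF reporter, stimulated with PGE2 and treated for 6 h. Dual luciferase read-out, firefly normalized to Renilla. Data given as mean ± SD.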

Mus musculus [7] = organism: Mus musculus; assay: Inhibition of hedgehog signaling pathway in mouse NIH/3T3 cells assessed as downregulation of Shh-induced Gli1 mRNA expression levels at 100 nM after 36 hrs by RT-qPCR analysis; assay type: cell-based
Summary of the method: (§2)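 NIH-3T3 or C3H10T1/2 cells treated as indicated for 36 h, then collected for RT-qPCR of Gli1 and ptch1 mRNA. Data given as mean ± SD.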

Medulloblastoma cell = assay: Antiproliferative activity against mouse Ptch+/- p53-/- medulloblastoma cells assessed as reduction in cell proliferation up to 30 uM after 72 hrs by MTS assay; assay type: functional, cell-based
Summary of the method: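 Tumor cells obtained from ptch+/−;p53−/− medulloblastoma allografts by mechanical mincing and collagenase digestion. Cultured in Neurobasal A with B-27, EGF 20 ng/mL, bFGF 20 ng/mL, nonessential amino acids and N-acetylcysteine 60 μg/mL. Exposed to compounds for 72 h, then proliferation read by MTS assay. Data given as mean ± SD.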

Mus musculus [8] = organism: Mus musculus; assay: Inhibition of hedgehog signaling pathway in mouse Shh Light2 cells harboring Gli2 plasmid assessed as reduction in Gli2-mediated transcriptional activity at 100 nM by luciferase reporter gene assay; assay type: cell-based
Mus musculus [9] = organism: Mus musculus; assay: Inhibition of hedgehog signaling pathway in mouse NIH/3T3 cells assessed as downregulation of Shh-induced ptch1 mRNA expression levels at 100 nM after 36 hrs by RT-qPCR analysis; assay type: cell-based; summary of the method: as §2
Mus musculus [10] = organism: Mus musculus; assay: Inhibition of hedgehog signaling pathway in mouse C3H10T1/2 cells assessed as downregulation of Shh-induced ptch1 mRNA expression levels at 100 nM after 36 hrs by RT-qPCR analysis; assay type: cell-based; summary of the method: as §2
Mus musculus [11] = organism: Mus musculus; assay: Inhibition of hedgehog signaling pathway in mouse NIH/3T3 cells harboring sufu shRNA assessed as downregulation of ptch1 mRNA expression at 100 nM by RT-qPCR analysis; assay type: cell-based
Mus musculus [12] = organism: Mus musculus; assay: Inhibition of hedgehog signaling pathway in mouse NIH/3T3 cells harboring sufu shRNA assessed as downregulation of Gli1 mRNA expression at 100 nM by RT-qPCR analysis; assay type: cell-based
Mus musculus [13] = organism: Mus musculus; assay: Inhibition of hedgehog signaling pathway in mouse Shh Light2 cells harboring Gli1 plasmid assessed as reduction in Gli1-mediated transcriptional activity at 100 nM by luciferase reporter gene assay; assay type: cell-based
Mus musculus [14] = organism: Mus musculus; assay: Inhibition of hedgehog signaling pathway in mouse C3H10T1/2 cells assessed as downregulation of Shh-induced Gli1 mRNA expression levels at 100 nM after 36 hrs by RT-qPCR analysis; assay type: cell-based; summary of the method: as §2

| SMILES | IC50 ([1]; Mus musculus) [nM] | inhibition (Mus musculus [2]) [%] | also measured |
| --- | --- | --- | --- |
| O=C(Nc1cccc2c1OCC1CN(S(=O)(=O)c3ccc(Cl)s3)CCN1C2=O)C1CC1 (stereo unspecified) | 482 | 80 |  |
| O=C(Nc1cccc2c1OCC1CN(S(=O)(=O)c3ccc(Cl)cc3)CCN1C2=O)C1CC1 (stereo unspecified) | > 1000 | 35 |  |
| Cn1ccc(S(=O)(=O)N2CCN3C(=O)c4cccc(NC(=O)C5CC5)c4OCC3C2)n1 (stereo unspecified) | > 1000 | 58 |  |
| COc1ccc(CN2C[C@H]3CN(S(=O)(=O)c4ccc(Cl)cc4)CC[C@H]3Oc3c(NC(=O)C4CC4)cccc3C2=O)cc1 | 200 | 92 |  |
| C[C@H](CO)N1CC2CCN(S(=O)(=O)c3ccc(Cl)cc3)CC2Oc2c(NC(=O)C3CC3)cccc2C1=O (stereo partly specified) [listing 1 of 2 here] | > 1000 |  |  |
| COc1ccc(CN2C[C@@H]3CN(S(=O)(=O)c4ccc(Cl)cc4)CC[C@@H]3Oc3c(NC(=O)C4CC4)cccc3C2=O)cc1 [listing 1 of 2 here] |  |  | IC50 [1]: 12 nM |
| COc1ccc(CN2C[C@@H]3CN(S(=O)(=O)c4ccc(Cl)cc4)CC[C@@H]3Oc3c(NC(=O)C4CC4)cccc3C2=O)cc1 [listing 2 of 2 here] |  | 117 |  |
| C[C@H](CO)N1CC2CCN(S(=O)(=O)c3ccc(Cl)cc3)CC2Oc2c(NC(=O)C3CC3)cccc2C1=O (stereo partly specified) [listing 2 of 2 here] |  | 34 |  |
| Cc1ccc(S(=O)(=O)/C=C/C#N)cc1 |  |  | inhibition (Homo sapiens [3]): Active |
| Cc1sc2c(c1C)C(c1ccc(Cl)cc1)=N[C@@H](CC(=O)OC(C)(C)C)c1nnc(C)n1-2 |  |  | inhibition (Mus musculus [4]): Active; inhibition (Mus musculus [5]): Active |
| O=S(=O)(NCCNC/C=C/c1ccc(Br)cc1)c1cccc2cnccc12 |  |  | inhibition (Homo sapiens [6]): Active |
| COc1ccc(CN2C[C@@H]3CN(S(=O)(=O)c4ccn(C)n4)CC[C@@H]3Oc3c(NC(=O)C4CC4)cccc3C2=O)cc1 (racemic) | 145 | 87 |  |
| O=C(Nc1cccc2c1O[C@H]1CN(S(=O)(=O)c3ccc(Cl)cc3)CC[C@H]1CN(CCO)C2=O)C1CC1 (racemic) | > 1000 | 25 |  |
| COc1ccc(CN2C[C@@H]3CCN(S(C)(=O)=O)C[C@@H]3Oc3c(NC(=O)C4CC4)cccc3C2=O)cc1 (racemic) | > 1000 | 45 |  |
| COc1ccc(CN2C[C@@H]3CCN(S(=O)(=O)c4ccc(NC(C)=O)cc4)C[C@@H]3Oc3c(NC(=O)C4CC4)cccc3C2=O)cc1 (racemic) | 42 | 105 |  |
| O=C(Nc1cccc2c1O[C@H]1CN(S(=O)(=O)c3ccc(Cl)cc3)CC[C@H]1CN(Cc1cccnc1)C2=O)C1CC1 (racemic) | > 1000 | 28 |  |
| COc1ccc(CN2CC3CN(S(=O)(=O)c4ccc(Cl)cc4Cl)CCC3Oc3c(NC(=O)C4CC4)cccc3C2=O)cc1 (racemic) | 33 | 107 |  |
| COc1ccc(CN2C[C@@H]3CCN(S(=O)(=O)C4CCCCC4)C[C@@H]3Oc3c(NC(=O)C4CC4)cccc3C2=O)cc1 (racemic) | > 1000 | 42 |  |
| O=C(Nc1cccc2c1O[C@H]1CN(S(=O)(=O)c3ccc(Cl)cc3)CC[C@H]1CN(CCO)C2=O)C1CCCCC1 (racemic) | > 1000 | 32 |  |
| COc1ccc(CN2C[C@@H]3CCN(S(=O)(=O)c4ccc(Cl)cc4)C[C@@H]3Oc3c(NC(=O)C4CC4)cccc3C2=O)cc1 (racemic) | 304 | 97 |  |

| SMILES | IC50 ([1]; Mus musculus) [nM] | inhibition (Mus musculus [2]) [%] | also measured |
| --- | --- | --- | --- |
| CN1CCC(N2C[C@@H]3CCN(S(=O)(=O)c4ccc(Cl)cc4)C[C@@H]3Oc3c(NC(=O)C4CC4)cccc3C2=O)CC1 (racemic) | 344 | 61 |  |
| COc1ccc(CN2C[C@@H]3CCN(S(=O)(=O)c4ccc(Cl)s4)C[C@@H]3Oc3c(NC(=O)C4CC4)cccc3C2=O)cc1 (racemic) | 167 | 113 |  |
| COc1ccc(CN2C[C@@H]3CCN(S(=O)(=O)c4ccc(Cl)cc4)C[C@@H]3Oc3ccc(NC(=O)C4CC4)cc3CC2=O)cc1 (racemic) | 502 | 60 |  |
| COc1ccc(CN2C[C@@H]3CCN(C(=O)Nc4ccc(C(F)(F)F)cc4)C[C@@H]3Oc3c(NC(=O)C4CC4)cccc3C2=O)cc1 (racemic) | 292 | 100 |  |
| COc1ccc(CN2C[C@@H]3CN(S(=O)(=O)c4ccc(Cl)cc4)CC[C@@H]3Oc3ccc(NC(=O)C4CC4)cc3CC2=O)cc1 (racemic) | > 1000 | 36 |  |
| COc1ccc(CN2C[C@@H]3CCN(S(=O)(=O)N4CCN(C)CC4)C[C@@H]3Oc3c(NC(=O)C4CC4)cccc3C2=O)cc1 (racemic) | > 1000 | 45 |  |
| COc1ccc(CN2C[C@@H]3CN(S(=O)(=O)c4ccc(Cl)s4)CC[C@@H]3Oc3c(NC(=O)C4CC4)cccc3C2=O)cc1 (racemic) | 46 | 108 |  |
| COc1ccc(CN2CC3CN(C(=O)Nc4ccc(C(F)(F)F)cc4)CCC3Oc3c(NC(=O)C4CC4)cccc3C2=O)cc1 (racemic) | > 1000 | 68 |  |
| COc1ccc(CN2CC3CN(S(=O)(=O)c4ccc(NC(C)=O)cc4)CCC3Oc3c(NC(=O)C4CC4)cccc3C2=O)cc1 (racemic) | 773 | 82 |  |
| COc1ccc(CN2C[C@@H]3CCN(S(=O)(=O)c4ccn(C)n4)C[C@@H]3Oc3ccc(NC(=O)C4CC4)cc3CC2=O)cc1 (racemic) | > 1000 | 16 |  |
| COc1ccc(CN2C[C@@H]3CCN(S(=O)(=O)c4ccc(OC)c(OC)c4)C[C@@H]3Oc3c(NC(=O)C4CC4)cccc3C2=O)cc1 (racemic) | > 1000 | 54 |  |
| COc1ccc(CN2C[C@@H]3CCN(C(=O)c4ccc(Cl)cc4)C[C@@H]3Oc3c(NC(=O)C4CC4)cccc3C2=O)cc1 (racemic) | > 1000 | 22 |  |
| COc1ccc(CN2C[C@@H]3CN(S(=O)(=O)c4ccn(C)n4)CC[C@@H]3Oc3ccc(NC(=O)C4CC4)cc3CC2=O)cc1 (racemic) | > 1000 |  |  |
| COc1ccc(CN2C[C@@H]3CCN(S(=O)(=O)c4ccn(C)n4)C[C@@H]3Oc3c(NC(=O)C4CC4)cccc3C2=O)cc1 (racemic) | 94 | 74 |  |
| COc1ccc(CN2C[C@@H]3CN(S(=O)(=O)c4ccc(Cl)s4)CC[C@@H]3Oc3ccc(NC(=O)C4CC4)cc3CC2=O)cc1 (racemic) | 1620 | 65 |  |
| COc1ccc(CN2C[C@@H]3CCN(S(=O)(=O)c4ccc(Cl)cc4Cl)C[C@@H]3Oc3c(NC(=O)C4CC4)cccc3C2=O)cc1 (racemic) | 766 | 102 |  |
| COc1ccc(CN2C[C@@H]3CCN(C(=O)Nc4ccc(F)cc4F)C[C@@H]3Oc3c(NC(=O)C4CC4)cccc3C2=O)cc1 (racemic) | 26 | 100 |  |
| COc1ccc(CN2CC3CN(C(=O)Nc4ccc(F)cc4F)CCC3Oc3c(NC(=O)C4CC4)cccc3C2=O)cc1 (racemic) | 540 | 87 |  |
| C[C@H](CO)N1CC2CCN(S(=O)(=O)c3ccc(Cl)cc3)CC2Oc2c(NC(=O)C3CC3)cccc2C1=O (single isomer, unassigned; (+)) |  | 40 |  |
| CS(=O)(=O)c1ccc(C(=O)Nc2ccc(Cl)c(-c3ccccn3)c2)c(Cl)c1 [VISMODEGIB] | 39 | 93 | inhibition (Mus musculus [7]): Active; inhibition (Medulloblastoma cell): Active; inhibition (Mus musculus [8]): inactive; inhibition (Mus musculus [9]): Active; inhibition (Mus musculus [10]): Active; inhibition (Mus musculus [11]): inactive; inhibition (Mus musculus [12]): inactive; inhibition (Mus musculus [13]): inactive; inhibition (Mus musculus [14]): Active |
